Data on 50 compounds can be found in ChEMBL document CHEMBL1134551, “The effect of 1,3-diaryl-[1H]-pyrazole-4-acetamides on glucose utilization in ob/ob mice” (2001).

Assay [1] has as its system Mus musculus. Kind of assay: Percentage efficacy to normalize the blood glucose levels to that of normal mouse in ob/ob mouse after 3 days and 4 hours of 100 mg/kg dose administration; Nonsignificant. In kind it is functional, organism-based. Also on record: dose 100 mg/kg. Summed up:
(§1)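 Adult male C57BL ob/ob mice, n = 6/group, matched on day-0 blood glucose; non-diabetic animals (<150 mg/dL basal) excluded. Oral dosing each morning days 1-3 in 0.5% CMC with 0.2% Tween-80. Tail-nick blood glucose by YSI analyzer. % efficacy = {1 − ([glc]cpd − 100)/([glc]veh − 100)} × 100. Significance by t-test vs vehicle, p < 0.05.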

Assay [2] concerns Mus musculus. The assay can be described thus: Percentage efficacy to normalize the blood glucose levels to that of normal mouse in ob/ob mouse after 3 days and 8 hours of 100 mg/kg dose administration; Nonsignificant. The format is functional, organism-based. Also on record: dose 100 mg/kg. The method in brief:
as §1

Assay [3] deals with Mus musculus. Kind of assay: Percentage efficacy to normalize the blood glucose levels to that of normal mouse in ob/ob mouse after 3 days and 8 hours of 100 mg/kg dose administration. The format is functional. The method in brief:
as §1

The subject of assay [4] is Mus musculus. The assay can be described thus: Percentage efficacy to normalize the blood glucose levels to that of normal mouse in ob/ob mouse after 3 days and 4 hours of 100 mg/kg dose administration. The format is functional. The method in brief:
as §1

For assay [5], the system named is Mus musculus. The assay can be described thus: Percentage efficacy to normalize the blood glucose levels to that of normal mouse in ob/ob mouse after 3 days and 8 hours of 300 mg/kg dose administration; Nonsignificant. Also on record: dose 300 mg/kg. In kind it is functional, organism-based. The method in brief:
as §1

The test system of assay [6] is Mus musculus. Kind of assay: Percentage efficacy to normalize the blood glucose levels to that of normal mouse in ob/ob mouse after 3 days and 4 hours of 300 mg/kg dose administration; Nonsignificant. Set-up: dose 300 mg/kg. The format is functional, organism-based. The method in brief:
as §1

The test system of assay [7] is Mus musculus. The assay can be described thus: Percentage efficacy to normalize the blood glucose levels to that of normal mouse in ob/ob mouse after 3 days and 8 hours of 300 mg/kg dose administration. The format is functional. The method in brief: as §1
Assay [8] relates to Mus musculus. Kind of assay: Percentage efficacy to normalize the blood glucose levels to that of normal mouse in ob/ob mouse after 3 days and 4 hours of 300 mg/kg dose administration. The format is functional. Summed up: as §1

The structures appear in SMILES notation.

For `CN(C)C(=O)Cc1cn(-c2cccc(C(F)(F)F)c2)nc1-c1cc2ccccc2c2ccccc12`, the Efficacy result in assay [1] and in assay [2] was “Not significant” each time.

As to `CN(C)C(=O)Cc1cn(-c2cccc(C(F)(F)F)c2)nc1-c1ccc2c(c1)C(C)(O)c1ccccc1-2` (stereo not given), the figures for the Efficacy in assay [3] and in assay [4] were 64% and 73%, respectively.

With `CN(C)C(=O)Cc1cn(-c2cccc(C(F)(F)F)c2)nc1-c1ccc2c(c1)Cc1ccccc1O2`, the Efficacy in assay [3] is reported as 96%; in assay [4], 65%.

For the compound `CN(C)C(=O)Cc1cn(-c2cccc(C(F)(F)F)c2)nc1-c1ccc2c(c1)Cc1ccccc1C2`, the figures for the Efficacy in assay [3] and in assay [4] were 70% and 79%, respectively.

As to `CN(C)C(=O)Cc1cn(-c2cccc([N+](=O)[O-])c2)nc1-c1ccc(Cl)c(Cl)c1`, the Efficacy is given as -88% in assay [3] and -72% in assay [4].

For the compound `O=C(Cc1cn(-c2cccc(C(F)(F)F)c2)nc1-c1ccc(Cl)c(Cl)c1)NO`, the Efficacy result in assay [5] and in assay [6] was “Not significant” in each case.

For the compound `CN(C)C(=O)Cc1cn(-c2cccc(C(F)(F)F)c2)nc1-c1ccc(C(C)(C)C)cc1`, the Efficacy result in assay [1] and in assay [2] was “Not significant” in each case.

Turning to `CN(C)C(=O)Cc1cn(-c2cccc(C(F)(F)F)c2)nc1-c1ccc2c(c1)CCc1ccccc1-2`, the Efficacy turned out to be 111% in assay [3] and 87% in assay [4].

Take `Cc1cccc(-n2cc(CC(=O)N(C)C)c(-c3ccc(Cl)c(Cl)c3)n2)c1`: the Efficacy result in assay [1] and in assay [2] was “Not significant” throughout.

On to `O=C(Cc1cn(-c2cccc(C(F)(F)F)c2)nc1-c1ccc(Cl)c(Cl)c1)N(Cc1ccccc1)Cc1ccccc1`, for which the Efficacy in assay [3] is 49%; in assay [4], 52%.

For the compound `CN(C)C(=O)Cc1cn(-c2cccc(C(F)(F)F)c2)nc1-c1ccc(-c2ccc(-c3ccccc3)cc2)cc1`, the Efficacy entry in assay [1] and in assay [2] was “Not significant” throughout.

On to `O=C(Cc1cn(-c2cccc(C(F)(F)F)c2)nc1-c1ccc(Cl)c(Cl)c1)N1CCOCC1`, for which the Efficacy result in assay [5] and in assay [6] was “Not significant” in each case.

Take `CN(C)C(=O)Cc1cn(-c2cccc(C(F)(F)F)c2)nc1-c1ccccc1`: the Efficacy in assay [7] worked out at 36%; in assay [8], 71%.

For the compound `CN(C)C(=O)Cc1cn(-c2ccc(Cl)c(Cl)c2)nc1-c1ccc(Cl)c(Cl)c1`, the Efficacy in assay [7] came out at 53%; in assay [8], 34%.

With `CN(C)C(=O)Cc1cn(-c2cccc(C(F)(F)F)c2)nc1-c1ccc2sc3ccccc3c2c1`, the Efficacy was 59% in assay [4] and “Not significant” in assay [2].

Take `CCOC(=O)Cc1cn(-c2cccc(C(F)(F)F)c2)nc1-c1ccc(Cl)c(Cl)c1`: the Efficacy result in assay [5] and in assay [6] was “Not significant” in each case.

Consider `CN(C)C(=O)Cc1cn(-c2cc(Cl)cc(Cl)c2)nc1-c1ccc(Cl)c(Cl)c1`, for which the values for the Efficacy entry in assay [5] and in assay [8] were “Not significant” and 52%, respectively.

On to `O=C(Cc1cn(-c2cccc(C(F)(F)F)c2)nc1-c1ccc(Cl)c(Cl)c1)N1CCCCC1`, for which the Efficacy result in assay [5] and in assay [6] was “Not significant” each time.

Regarding `CN(C)C(=O)Cc1cn(-c2cccc(C(F)(F)F)c2)nc1-c1ccc(Cl)cc1`, the Efficacy in assay [7] is 78%; in assay [6], “Not significant”.

For the compound `CONC(=O)Cc1cn(-c2cccc(C(F)(F)F)c2)nc1-c1ccc(Cl)c(Cl)c1`, the figures for the Efficacy in assay [7] and in assay [8] were 35% and 48%, respectively.

For `CN(C)C(=O)Cc1cn(-c2cccc(C(F)(F)F)c2)nc1-c1ccc2c(ccc3ccccc32)c1`, the Efficacy was found to be 71% in assay [3] and 90% in assay [4].

On to `O=C(Cc1cn(-c2cccc(C(F)(F)F)c2)nc1-c1ccc(Cl)c(Cl)c1)N1CCCC1`, for which the Efficacy was 76% in assay [7] and 72% in assay [8].

Consider `O=C(Cc1cn(-c2cccc(F)c2)nc1-c1ccc(Cl)c(Cl)c1)N1CCCC1`, for which the Efficacy in assay [7] is 75%; in assay [8], 74%.

As to `CN(C)C(=O)Cc1cn(-c2ccc(F)cc2)nc1-c1ccc(Cl)c(Cl)c1`, the Efficacy came out at 39% in assay [7] and 84% in assay [8].

On to `Cc1cc(C)cc(-n2cc(CC(=O)N(C)C)c(-c3ccc(Cl)c(Cl)c3)n2)c1`, for which the Efficacy entry in assay [5] and in assay [6] was “Not significant” in each case.

For the compound `CCN(CC)C(=O)Cc1cn(-c2cccc(C(F)(F)F)c2)nc1-c1ccc(Cl)c(Cl)c1`, the Efficacy is given as 50% in assay [7] and 45% in assay [8].

In the case of `CN(C)C(=O)Cc1cn(-c2cccc(C(F)(F)F)c2)nc1-c1ccc2c(c1)C(=O)c1ccccc1-2`, the Efficacy is 78% in assay [3] and 107% in assay [4].

As for `CN(C)C(=O)Cc1cn(-c2cccc(C(F)(F)F)c2)nc1-c1cccc(-c2ccccc2)c1`, the Efficacy result in assay [1] and in assay [2] was “Not significant” each time.

On to `O=C(O)Cc1cn(-c2cccc(C(F)(F)F)c2)nc1-c1ccc(Cl)c(Cl)c1`, for which the Efficacy entry in assay [5] and in assay [6] was “Not significant” each time.

`COc1ccc(-c2nn(-c3cccc(C(F)(F)F)c3)cc2CC(=O)N(C)C)cc1OC`: the Efficacy was 85% in assay [3] and “Not significant” in assay [1].

Turning to `O=C(Cc1cn(-c2cccc(C(F)(F)F)c2)nc1-c1ccc(Cl)c(Cl)c1)Nc1ccccc1`, the Efficacy entry in assay [5] and in assay [6] was “Not significant” in each case.

As for `CN(C)C(=O)Cc1cn(-c2ccc(C(C)(C)C)cc2)nc1-c1ccc(Cl)c(Cl)c1`, the Efficacy entry in assay [1] and in assay [2] was “Not significant” in each case.

For `CN1CCN(C(=O)Cc2cn(-c3cccc(C(F)(F)F)c3)nc2-c2ccc(Cl)c(Cl)c2)CC1`, the Efficacy result in assay [5] was “Not significant”; in assay [8], 54%.

In the case of `CN(C)C(=O)Cc1cn(-c2cccc(C(F)(F)F)c2)nc1-c1ccc(Cc2ccccc2)cc1`, the Efficacy result in assay [1] and in assay [2] was “Not significant” in each case.

With `CN(C)C(=O)Cc1cn(-c2cccc(C(F)(F)F)c2)nc1-c1ccc(Oc2ccccc2)cc1`, the Efficacy result in assay [1] and in assay [2] was “Not significant” each time.

As for `CN(C)C(=O)Cc1cn(-c2cccc(C(F)(F)F)c2)nc1-c1ccccc1-c1ccccc1`, the Efficacy result in assay [1] and in assay [2] was “Not significant” in each case.

As for `CN(C)C(=O)Cc1cn(-c2ccc(C(F)(F)F)cc2)nc1-c1ccc(Cl)c(Cl)c1`, the Efficacy in assay [7] stood at 37%; in assay [8], 45%.

Take `CN(C)C(=O)Cc1cn(-c2cccc(C(F)(F)F)c2)nc1-c1ccc(Cl)c(Cl)c1`: the Efficacy in assay [7] is 63%; in assay [6], “Not significant”.

On to `CN(C)C(=O)Cc1cn(-c2cccc(C(F)(F)F)c2)nc1-c1cccc2ccccc12`, for which the Efficacy entry in assay [1] and in assay [2] was “Not significant” throughout.

Regarding `CN(C)C(=O)Cc1cn(-c2cccc(C(F)(F)F)c2)nc1-c1ccc2ccccc2c1`, the Efficacy result in assay [1] and in assay [2] was “Not significant” each time.

Take `CN(C(=O)Cc1cn(-c2cccc(C(F)(F)F)c2)nc1-c1ccc(Cl)c(Cl)c1)c1ccccc1`: the Efficacy result was “Not significant” in assay [5] and 57% in assay [8].

Take `CN(C)C(=O)Cc1cn(-c2cccc(C(F)(F)F)c2)nc1-c1ccc2oc3ccccc3c2c1`: the Efficacy entry in assay [1] and in assay [2] was “Not significant” each time.

Consider `CN(C)C(=O)Cc1cn(-c2cc(C(F)(F)F)cc(C(F)(F)F)c2)nc1-c1ccc(Cl)c(Cl)c1`, for which the Efficacy result in assay [5] and in assay [6] was “Not significant” throughout.

Regarding `COc1ccc(-n2cc(CC(=O)N(C)C)c(-c3ccc(Cl)c(Cl)c3)n2)cc1`, the Efficacy in assay [7] was determined as 35%; in assay [8] it was 39%.

Regarding `CN(C)C(=O)Cc1cn(-c2ccc(Cl)cc2)nc1-c1ccc(Cl)c(Cl)c1`, the Efficacy in assay [7] is 52%; in assay [8] it was 47%.

Consider `O=C(Cc1cn(-c2cccc(C(F)(F)F)c2)nc1-c1ccc(Cl)c(Cl)c1)N1CCN(c2ccccc2)CC1`, for which the Efficacy in assay [3] was 42%; in assay [1], “Not significant”.

As for `CN(C)C(=O)Cc1cn(-c2cccc(C(F)(F)F)c2)nc1-c1ccc2c(c1)C(C)(C)c1ccccc1-2`, the Efficacy in assay [3] is 83%; in assay [4] it was 67%.

For the compound `CN(C)C(=O)Cc1cn(-c2cccc(C(F)(F)F)c2)nc1-c1ccc(-c2ccc(F)cc2)cc1`, the Efficacy was 81% in assay [3] and “Not significant” in assay [1].

Take `CC(=O)OC1c2ccccc2-c2ccc(-c3nn(-c4cccc(C(F)(F)F)c4)cc3CC(=O)N(C)C)cc21` (stereo not given): the Efficacy in assay [3] is 108%; in assay [4] it was 95%.

In the case of `Cc1ccc(-c2nn(-c3cccc(C(F)(F)F)c3)cc2CC(=O)N(C)C)cc1`, the values for the Efficacy in assay [7] and in assay [8] were 36% and 58%, respectively.
